Laboratory results as given in ChEMBL document CHEMBL4765386, “Discovery of tertiary amide derivatives incorporating benzothiazole moiety as anti-gastric cancer agents in vitro via inhibiting tubulin polymerization and activating the Hippo signaling pathway” (Eur J Med Chem, 2020).
Active and inactive are the calls of the source. The calls are words filed in the database; no cut-off is given here.

Key:
MGC-803 [1] = assay: Inhibition of tubulin polymerization in human MGC-803 cells assessed as increase in multiple nucleus formation at 20 to 60 nmol/L by DAPI staining based microscopic analysis; type: cell-based; details: dose 20-60 nmol/L
How it was run: (§1)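 Cells cultured in RPMI-1640 with 10% FBS at 37 °C, 5% CO2, treated 48 h with 20, 40 and 60 nM; stained for β-tubulin (green) and nuclei (blue) and examined by microscopy.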

MGC-803 [2] = assay: Induction of apoptosis in human MGC-803 cells assessed as late apoptotic cells at 20 nM incubated for 48 hrs by annexin V-FITC and PI staining based flow cytometry analysis (reference value: 4.1 %); type: functional
MGC-803 [3] = assay: Inhibition of tubulin polymerization in human MGC-803 cells assessed as decrease in filamentous structure at 20 to 60 nmol/L by DAPI staining based microscopic analysis; type: cell-based; details: dose 20-60 nmol/L; how it was run: as §1
MGC-803 [4] = assay: Induction of apoptosis in human MGC-803 cells assessed as downregulation of c-IAP2 at 20 to 60 nM incubated for 48 hrs by Western blot analysis; type: functional, cell-based; details: dose 20-60 nM
How it was run: (§2)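 Western blot on MGC-803 and SGC-7901 cells given 20, 40 and 60 nM compound or DMSO for 48 h. Denatured lysates were run on SDS-PAGE and transferred to PVDF, then probed with primary and secondary antibodies to detect apoptosis-related proteins.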

MGC-803 [5] = assay: Activation of Hippo signaling pathway in human […] cells assessed as increase in LATS phosphorylation at 20 to 60 nM incubated for 48 hrs by Western blot analysis; type: cell-based; details: filed as activator, dose 20-60 nM
How it was run: (§3)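 Western blot on gastric cancer cells exposed to compound or DMSO at 20, 40 and 60 nM for 48 h. Cells were lysed, then the denatured lysates were separated by SDS-PAGE and transferred to PVDF. Membranes were blocked and probed with primary and then secondary antibodies. Hippo pathway proteins were detected.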

SGC-7901 [6] = assay: Induction of apoptosis in human SGC-7901 cells assessed as upregulation of FADD at 20 to 60 nM incubated for 48 hrs by Western blot analysis; type: functional, cell-based; details: dose 20-60 nM
How it was run: (§4)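 Cells grown in RPMI-1640 with 10% FBS, penicillin/streptomycin at 37 °C, 5% CO2. Exposure to 20, 40 or 60 nM for 48 h alongside DMSO control. Lysates denatured, resolved by SDS-PAGE, transferred to PVDF, blocked, then probed with primary and secondary antibodies.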

SGC-7901 [7] = assay: Induction of cell cycle arrest in human SGC-7901 cells assessed as upregulation of Histone-H3 Ser10 at 20 to 60 nM incubated for 48 hrs by Western blot analysis; type: functional, cell-based; details: dose 20-60 nM; how it was run: as §4
SGC-7901 [8] = assay: Induction of apoptosis in human SGC-7901 cells assessed as increase in PARP cleavage at 20 to 60 nM incubated for 48 hrs by Western blot analysis; type: functional, cell-based; details: dose 20-60 nM; how it was run: as §4
SGC-7901 [9] = assay: Activation of Hippo signaling pathway in human SGC-7901 cells assessed as increase in LATS phosphorylation at 20 to 60 nM incubated for 48 hrs by Western blot analysis; type: cell-based; details: filed as activator, dose 20-60 nM; how it was run: as §3
SGC-7901 [10] = assay: Induction of apoptosis in human SGC-7901 cells assessed as increase in caspase-9 cleavage at 20 to 60 nM incubated for 48 hrs by Western blot analysis; type: functional, cell-based; details: dose 20-60 nM; how it was run: as §4
MGC-803 [11] = assay: Displacement of EBI from beta-tubulin in human MGC-803 cells assessed as reduction in tubulin adduct formation incubated for 2 hrs followed by EBI addition and measured after 2 hrs by Western blot analysis; type: cell-based; details: dose 0.25-2.5 µM, time 4.0 hrs
How it was run: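 EBI competition assay. […] EBI was then added at […] as printed for another 2 h. Harvested cells were immunoblotted with anti-β-tubulin antibody to detect β-tubulin and the alkylated β-tubulin adduct.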

SGC-7901 [12] = assay: Induction of cell cycle arrest in human SGC-7901 cells assessed as downregulation of CDK1 at 20 to 60 nM incubated for 48 hrs by Western blot analysis; type: functional, cell-based; details: dose 20-60 nM; how it was run: as §4
MGC-803 [13] = assay: Induction of apoptosis in human MGC-803 cells assessed as upregulation of DR5 at 20 to 60 nM incubated for 48 hrs by Western blot analysis; type: functional, cell-based; details: dose 20-60 nM; how it was run: as §2
MGC-803 [14] = assay: Induction of apoptosis in human MGC-803 cells assessed as downregulation of Mcl-1 at 20 to 60 nM incubated for 48 hrs by Western blot analysis; type: functional, cell-based; details: dose 20-60 nM; how it was run: as §2
GES1 = assay: Cytotoxicity against human GES1 cells assessed as reduction in cell viability incubated for 48 hrs by MTT assay; type: functional, cell-based; details: GES1, 48 h
How it was run: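 MTT assay. 5,000 cells per well in RPMI-1640 with 10% FBS and penicillin/streptomycin at 37 °C, 5% CO2. Compound added 24 h after seeding and left for 48 h. MTT was then added for 4 h at 37 °C, formazan dissolved in DMSO and absorbance read at 490 nm. IC50 calculated from three independent experiments.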

SGC-7901 [15] = assay: Activation of Hippo signaling pathway in human SGC-7901 cells assessed as downregulation of TEAD at 20 to 60 nM incubated for 48 hrs by Western blot analysis; type: cell-based; details: filed as activator, dose 20-60 nM; how it was run: as §3
MGC-803 [16] = assay: Activation of Hippo signaling pathway in human […] cells assessed as downregulation of TEAD at 20 to 60 nM incubated for 48 hrs by Western blot analysis; type: cell-based; details: filed as activator, dose 20-60 nM; how it was run: as §3
MGC-803 [17] = assay: Induction of apoptosis in human MGC-803 cells assessed as upregulation of Bax at 20 to 60 nM incubated for 48 hrs by Western blot analysis; type: functional, cell-based; details: dose 20-60 nM; how it was run: as §2
SGC-7901 [18] = assay: Induction of cell cycle arrest in human SGC-7901 cells assessed as increase in G2/M phase accumulation incubated for 24 hrs by PI staining based flow cytometry analysis; type: functional; details: dose 20-60 nM
How it was run: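 Cells in RPMI-1640/10% FBS at 37 °C, 5% CO2, exposed to 20, 40 and 60 nM for 24 h before flow cytometric cell-cycle distribution analysis.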

SGC-7901 [19] = assay: Induction of apoptosis in human SGC-7901 cells assessed as upregulation of Bak at 20 to 60 nM incubated for 48 hrs by Western blot analysis; type: functional, cell-based; details: dose 20-60 nM; how it was run: as §4
SGC-7901 [20] = assay: Induction of apoptosis in human SGC-7901 cells assessed as increase in caspase-3 cleavage at 20 to 60 nM incubated for 48 hrs by Western blot analysis; type: functional, cell-based; details: dose 20-60 nM; how it was run: as §4
MGC-803 [21] = assay: Induction of cell cycle arrest in human MGC-803 cells assessed as downregulation of Cyclin B1 at 20 to 60 nM incubated for 48 hrs by Western blot analysis; type: functional, cell-based; details: dose 20-60 nM; how it was run: as §4
MGC-803 [22] = assay: Activation of Hippo signaling pathway in human […] cells assessed as decrease in c-MYC expression incubated for 48 hrs by Western blot analysis; type: cell-based; details: filed as activator, dose 20-60 nM; how it was run: as §3
[23] = Inhibition of pig brain tubulin polymerization in presence of GTP by spectrophotometric method; set-up: species or system Sus scrofa
How it was run: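 Tubulin purified from pig brain by three temperature-dependent assembly/disassembly cycles in PIPES pH 6.5 (100 mM), 1.0 mM MgSO4, 2.0 mM EGTA, 1.0 mM GTP, 1.0 mM 2-mercaptoethanol, then phosphocellulose chromatography. Protein mixed with compound in PEM buffer with 1 mM GTP and 5% glycerol.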

MGC-803 [24] = assay: Antiproliferative activity against human MGC-803 cells assessed as reduction in cell viability at 60 nmol/L incubated for 48 hrs by MTT assay relative to control; type: functional
How it was run: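 MTT viability in gastric cell lines grown in RPMI-1640 with 10% FBS at 37 °C, 5% CO2. Compound at 20, 40 and 60 nM for 48 h, starting 24 h after seeding 5,000 cells per well. MTT for 4 h, formazan dissolved in DMSO, absorbance at 490 nm. Inhibition expressed relative to control.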

In the case of `COc1ccc(CN(C(=O)CSc2nc3ccccc3s2)c2cc(OC)c(OC)c(OC)c2)cc1O`, the Activity (MGC-803 [1]) is reported as “Active”, the Activity (MGC-803 [2]) is reported as 4.1% and the Activity (MGC-803 [3]) is reported as “Active”. The Activity (MGC-803 [4]) was “Active”, the Activity (MGC-803 [5]) was “Active” and the Activity (SGC-7901 [6]) was “Active”. For the same molecule, the Activity (SGC-7901 [7]) was “Active”, the Activity (SGC-7901 [8]) was “Active” and the Activity (SGC-7901 [9]) was “Active”. The Activity (SGC-7901 [10]) was “Active”, the inhibition (MGC-803 [11]) was “Dose-dependent effect” and the Activity (SGC-7901 [12]) was “Active”. The Activity (MGC-803 [13]) was “Active”, the Activity (MGC-803 [14]) was “Active” and the IC50 (GES1) was 249 nM. For the same molecule, the Activity (SGC-7901 [15]) was “Active”, the Activity (MGC-803 [16]) was “Active” and the Activity (MGC-803 [17]) was “Active”. The Activity (SGC-7901 [18]) was “Dose-dependent effect”, the Activity (SGC-7901 [19]) was “Active” and the Activity (SGC-7901 [20]) was “Active”. For the same molecule, the Activity (MGC-803 [21]) was “Active”, the Activity (MGC-803 [22]) was “Dose-dependent effect” and the IC50 [23] was 1900 nM. For the same molecule, the inhibition at 0.06 µM (MGC-803 [24]) was 72%.
